Kb and Papp A→B data for 11 molecules are collected here from ChEMBL document CHEMBL6127151, “Cyclic Peptide C5aR1 Antagonist Design Using Solution Conformational Analysis Derived from Residual Dipolar Couplings” (ACS Med Chem Lett, 2024).

Bounds are passed on as bounds.

Series [1] concerns the target T1, C5a anaphylatoxin chemotactic receptor 1 (Homo sapiens) (UniProt P21730).
T1 sequence (whole entry): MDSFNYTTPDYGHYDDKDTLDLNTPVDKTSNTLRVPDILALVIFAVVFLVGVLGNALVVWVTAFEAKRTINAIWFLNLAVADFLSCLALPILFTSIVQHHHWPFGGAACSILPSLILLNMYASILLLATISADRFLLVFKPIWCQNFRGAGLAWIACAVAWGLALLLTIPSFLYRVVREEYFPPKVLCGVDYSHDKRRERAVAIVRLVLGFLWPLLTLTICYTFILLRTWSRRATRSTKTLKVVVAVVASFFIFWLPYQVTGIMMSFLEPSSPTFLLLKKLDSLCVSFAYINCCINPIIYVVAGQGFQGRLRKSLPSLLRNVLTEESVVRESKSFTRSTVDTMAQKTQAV
Kind of series: Binding affinity to C5aR1 receptor (unknown origin) assessed as binding constant. The following applies: time 10.0 min.

Series [2] in a line: Passive permeability across apical to basolateral side in dog RRCK cells incubated for 30 mins. In kind it is ADME, cell-based, Canis lupus familiaris, MDCKII-LE. To be noted: MDCK, read-out: permeability. Summed up: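 Passive absorptive permeability was measured from the apical to the basolateral side in RRCK cells after a 30 min preincubation. Values are reported as the mean, in 10–6 cm/s.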

As for `C[C@@H](Cc1ccccc1)C(=O)N[C@H]1CCCN(C)C(=O)[C@H](Cc2ccccc2)NC(=O)[C@H](Cc2ccc(F)cc2)NC(=O)[C@@H](CC2CCCCC2)NC(=O)[C@H]([C@@H](C)O)NC1=O`, in series [1] (filed as antagonist), the Kb was 38.9 nM. In addition, in series [2], the Papp A→B at 0.5 h worked out at 5.5 ×10⁻⁶ cm/s.

Take `CCN1CC[C@H](NC(=O)c2ccnn2-c2ccccc2)C(=O)N[C@@H]([C@@H](C)O)C(=O)N[C@@H](CC(C)C)C(=O)N[C@@H](Cc2ccc(F)cc2)C(=O)N[C@@H](Cc2ccccc2)CC1=O`: in series [1] (filed as antagonist), the Kb came out at 54 nM. The Papp A→B at 0.5 h in series [2] worked out at 0.4 ×10⁻⁶ cm/s.

Regarding `CCCC[C@@H]1NC(=O)[C@H](Cc2ccc(F)cc2)N(C)C(=O)[C@@H](CC2CCCCC2)NC(=O)[C@@H]2CCCN2C(=O)[C@@H](NC(=O)[C@@H](C)Cc2ccccc2)CCCN(C)C1=O`, in series [1], the Kb is more than 10000 nM. Besides, the Papp A→B at 0.5 h in series [2] amounted to 2.6 ×10⁻⁶ cm/s.

Consider `C[C@@H](Cc1ccccc1)C(=O)N[C@H]1CCN(C)C(=O)C[C@H](Cc2ccccc2)NC(=O)[C@H](Cc2ccc(F)cc2)NC(=O)[C@@H](CC2CCCCC2)NC(=O)[C@@H]2CCCN2C1=O`, for which the Kb in series [1] (filed as antagonist) amounted to 5.52 nM. In addition, the Papp A→B at 0.5 h in series [2] worked out at 5 ×10⁻⁶ cm/s.

Take `C[C@@H](Cc1ccccc1)C(=O)N[C@H]1CCCN(C)C(=O)[C@H](Cc2ccccc2)NC(=O)[C@H](Cc2ccc(F)cc2)NC(=O)[C@@H](CC2CCCCC2)NC(=O)[C@@H]2CCN2C1=O`: in series [1] (filed as antagonist), the Kb came to 57.5 nM. The Papp A→B at 0.5 h in series [2] came to 11.1 ×10⁻⁶ cm/s.

With `C[C@@H](Cc1ccccc1)C(=O)N[C@H]1CCN(C)C(=O)C[C@H](Cc2ccccc2)NC(=O)[C@H](Cc2ccc(F)cc2)N(C)C(=O)[C@@H](CC2CCCCC2)NC(=O)[C@@H]2CCCN2C1=O`, the Kb in series [1] (filed as antagonist) came out at 127 nM. Also, the Papp A→B at 0.5 h in series [2] came out at 2.1 ×10⁻⁶ cm/s.

For the molecule `C[C@@H](Cc1ccccc1)C(=O)N[C@H]1CC[C@H]2CCCN2C(=O)[C@H](Cc2ccccc2)NC(=O)[C@H](Cc2ccc(F)cc2)NC(=O)[C@@H](CC2CCCCC2)NC(=O)[C@@H]2CCCN2C1=O`, the Kb in series [1] (filed as antagonist) amounted to 46.5 nM. Further, in series [2], the Papp A→B at 0.5 h is 3.4 ×10⁻⁶ cm/s.

As to `CCCC[C@@H]1NC(=O)[C@H](Cc2ccc(F)cc2)NC(=O)[C@@H](CC2CCCCC2)N(C)C(=O)[C@@H]2CCCN2C(=O)[C@@H](NC(=O)[C@@H](C)Cc2ccccc2)CCCN(C)C1=O`, the Kb in series [1] is more than 10000 nM. Further, the Papp A→B at 0.5 h in series [2] was 4.4 ×10⁻⁶ cm/s.

On to `CCCC[C@H]1C(=O)N(C)CCC[C@H](NC(=O)[C@@H](C)Cc2ccccc2)C(=O)N2CCC[C@H]2C(=O)N[C@H](CC2CCCCC2)C(=O)N[C@@H](Cc2ccc(F)cc2)C(=O)N1C`, for which the Kb in series [1] is more than 9500 nM. In addition, the Papp A→B at 0.5 h in series [2] was determined as 4.2 ×10⁻⁶ cm/s.

As for `C[C@@H](Cc1ccccc1)C(=O)N[C@H]1CCCN(C)C(=O)[C@H](Cc2ccccc2)NC(=O)[C@H](Cc2ccc(F)cc2)NC(=O)[C@@H](CC2CCCCC2)NC(=O)[C@@H]2CCCN2C1=O`, in series [1] (filed as antagonist), the Kb was 36.3 nM. Further, in series [2], the Papp A→B at 0.5 h was 2.6 ×10⁻⁶ cm/s.

For `C[C@@H](Cc1ccccc1)C(=O)N[C@@H]1C(=O)N2CCC[C@H]2C(=O)N[C@H](CC2CCCCC2)C(=O)N[C@@H](Cc2ccc(F)cc2)C(=O)N[C@@H](Cc2ccccc2)C(=O)N2CCC1CC2`, the Kb in series [1] (filed as antagonist) is 82.8 nM. Besides, in series [2], the Papp A→B at 0.5 h was found to be 6.5 ×10⁻⁶ cm/s.
